In ChEMBL document CHEMBL4513216, “Probing the Open Global Health Chemical Diversity Library for Multistage-Active Starting Points for Next-Generation Antimalarials” (ACS Infect Dis, 2020) one finds cytotoxicity data, which are given here for 96 compounds.

SMILES strings stand for the structures.

This series can be described thus: Toxicity liver stage against HepG2, at 10uM. To be noted: human, HepG2-A16-CD81EGFP cells; read-out: INHIBITION
Type of series: cell-based. More on the design: test concentration 10 uM, cell line HepG2-A16-CD81EGFP. The procedure, abridged: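 Uninfected HepG2-A16-CD81EGFP cells, 3 × 10^3 per well, 1536-well, plated on prespotted compound at 10 μM final, parasite-free screening media added to match infected plates; puromycin 10 μM positive, DMSO 0.5% negative; run in parallel with 48 h PbLuc assay at 37 °C, 5% CO2; viability by CellTiter-Glo luminescence, normalized to controls.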
Turning to `O=C(c1cccnc1Oc1ccccc1)N1CCCn2ncnc21`, the cytotoxicity at 10 µM was -13.7%.

`CC(=O)N1CCC(N2CC[C@H](c3nc4cc(C)ccc4o3)C2)CC1`: the cytotoxicity at 10 µM came to 2.84%.

For `CCN(CC)C[C@H]1CN2CC[C@H]1C[C@@H]2CNC(=O)c1ccco1`, the cytotoxicity at 10 µM was -2.49%.

`O=C1CO[C@H]2CN(S(=O)(=O)c3ccccc3)C[C@H]2N1Cc1ccccc1`: the cytotoxicity at 10 µM is -1.69%.

With `COCc1cn(C[C@H]2CC3CCN2C[C@@H]3C(=O)Nc2ccccc2)nn1` (stereo partly specified), the cytotoxicity at 10 µM is -0.522%.

Regarding `CC(C)NC(=O)C[C@@H]1CCNC[C@@H]1Cc1cc(-c2ccccn2)on1`, the cytotoxicity at 10 µM is -3.15%.

`CC1=C[C@@H](CNS(C)(=O)=O)[C@H](C(C)C)C[C@H]1CC(=O)NCCN(C)C`: the cytotoxicity at 10 µM was 0.559%.

In the case of `COc1ccc(NC(=O)Cn2ccc3c(=O)n(C)ccc32)cc1OC`, the cytotoxicity at 10 µM is -4.34%.

Consider `CCCNC(=O)c1cn(C(C)(C)C)c2ncccc12`, for which the cytotoxicity at 10 µM is -0.317%.

Turning to `COCCn1cnc2ccc(NC(=O)c3ccc(OC)cc3)cc2c1=O`, the cytotoxicity at 10 µM was -6.78%.

For the compound `Cc1cnc(NC2CCc3c(ccc(=O)n3C)C2)nc1` (stereo unspecified), the cytotoxicity at 10 µM was -149%.

As to `CC(=O)N1CCC2(CC1)CN(C(=O)c1cccc3[nH]ccc13)C2`, the cytotoxicity at 10 µM was -121%.

In the case of `Cc1nnc([C@@H]2CC[C@@H]3[C@@H](CCN3CC3CCOCC3)O2)o1`, the cytotoxicity at 10 µM was 7.64%.

Turning to `Cc1noc(C2CCC3(CCN(C(=O)c4ncccn4)CC3)O2)n1` (stereo unspecified), the cytotoxicity at 10 µM stood at 4.09%.

As for `CCS(=O)(=O)N1CCC2(CC(=O)N(c3cnn(C)c3)C2)C1` (stereo unspecified), the cytotoxicity at 10 µM stood at 6.92%.

In the case of `CN1CCN(Cn2nc(-c3cccs3)ccc2=O)CC1`, the cytotoxicity at 10 µM was determined as 2.63%.

As for `CN1CCN(C(=O)Cn2ccc3c(Cl)cccc32)CC1`, the cytotoxicity at 10 µM was 2.08%.

Turning to `CC[C@H](C)[C@H](NC(=O)c1ccccc1-n1cnnn1)C(=O)OC`, the cytotoxicity at 10 µM came out at 5.16%.

For the compound `O=C(c1cnn2c1OCCC2)N1CCC2(CC1)OCCO2`, the cytotoxicity at 10 µM turned out to be 7.91%.

As to `Cc1nc(N2CCN(C(=O)c3ccccc3)CC2)c2c(n1)c(C)nn2C`, the cytotoxicity at 10 µM came to 15.7%.

As to `Nc1nc(SCc2ccc3c(c2)OCO3)ns1`, the cytotoxicity at 10 µM is -0.681%.

Consider `CCN(CC)S(=O)(=O)c1cc2c3c(c1)c(C)cc(=O)n3CCC2`, for which the cytotoxicity at 10 µM is 2.85%.

As to `Cc1cc(C)nc(N2CCC(c3c(C(N)=O)sc4ccccc34)C2)n1` (stereo unspecified), the cytotoxicity at 10 µM turned out to be 8.78%.

With `O[C@H]1CN(Cc2ccnc(N3CCCC3)n2)CC[C@@]12CCCO2`, the cytotoxicity at 10 µM amounted to 3.62%.

With `Cc1c[nH]nc1C1CCN(C(=O)C2CCC2)CC1`, the cytotoxicity at 10 µM was determined as 5.33%.

For the compound `Cc1nccc(C2CN(C(=O)c3cncnc3)C2)n1`, the cytotoxicity at 10 µM is -2.46%.

Consider `O=C(c1nsc(Cl)c1Cl)N1CCc2nc3sccc3c(=O)n2CC1`, for which the cytotoxicity at 10 µM is -20.4%.

For `CC(=O)N1CCC(Cc2nccnc2-c2c(C)n[nH]c2C)C1` (stereo unspecified), the cytotoxicity at 10 µM turned out to be 10.7%.

With `Cc1ncc2c(n1)CCN(Cc1ncc(C(C)(C)C)o1)C2`, the cytotoxicity at 10 µM is 14%.

In the case of `CC(CNC(=O)c1cccc(-n2cccn2)c1)Cn1ccnc1` (stereo unspecified), the cytotoxicity at 10 µM turned out to be 0.335%.

As for `NC1(c2nc(-c3ccccc3)cc(=O)[nH]2)CCCC1`, the cytotoxicity at 10 µM is 1.47%.

`Cc1nc(CN(C)C(=O)Nc2cccc(COC(C)C)c2)no1`: the cytotoxicity at 10 µM turned out to be 8.45%.

For `O=C(CCn1cccn1)NCCOc1ccc2c(c1)OCO2`, the cytotoxicity at 10 µM was -5.01%.

Take `NC(=O)[C@@H]1Cc2ccccc2N1C(=O)C1CC(c2ccccc2)=NO1` (stereo partly specified): the cytotoxicity at 10 µM stood at 5.79%.

Regarding `COc1cccc(CCC(=O)Nc2cnc3c(c2)c(C)nn3C)c1OC`, the cytotoxicity at 10 µM is 1.67%.

Take `Cc1ccc(OCCN(C)S(=O)(=O)c2cnn(C)c2)cc1`: the cytotoxicity at 10 µM stood at 0.821%.

For `N#Cc1ccc(CN2CCCN(C(=O)CCn3cncn3)CC2)cc1`, the cytotoxicity at 10 µM was -12.7%.

`CN(Cc1cccc(Cl)c1)Cc1nnsc1Cl`: the cytotoxicity at 10 µM was found to be 6.78%.

Regarding `CCN1CCC(CNC(=O)Nc2cccnc2OC)CC1`, the cytotoxicity at 10 µM is -0.523%.

For the compound `Cc1cc(C(=O)N2CCN(S(C)(=O)=O)[C@@H](C)C2)c(F)cc1F`, the cytotoxicity at 10 µM was -1.78%.

For `COCCc1noc(CN2CCCC2c2noc(C3CC3)n2)n1` (stereo unspecified), the cytotoxicity at 10 µM amounted to 1.33%.

As for `CN(Cc1ccco1)C(=O)C1=NN(C)C(=O)CC1`, the cytotoxicity at 10 µM was -144%.

In the case of `Cc1cc(CCCC(=O)NC2CCN(C)C2=O)c(C)s1` (stereo unspecified), the cytotoxicity at 10 µM was -0.67%.

As for `CC(C)SCc1cccc(NC2CCN(C)C2=O)c1` (stereo unspecified), the cytotoxicity at 10 µM was 1.26%.

With `Cc1ccc(S(=O)(=O)N(CC(N)=O)CC(C)C)cc1C`, the cytotoxicity at 10 µM was -14.5%.

Take `CS(=O)(=O)N1CCC(CSc2ccccc2)C1` (stereo unspecified): the cytotoxicity at 10 µM was 1.58%.

`COc1cc(OC)cc(C(=O)NCCCNc2ncccn2)c1`: the cytotoxicity at 10 µM is -11.1%.

As to `CCn1nc(C(=O)N2CCCC2c2noc(C3CC3)n2)ccc1=O` (stereo unspecified), the cytotoxicity at 10 µM worked out at 5.65%.

As for `CCN(CC)c1ccc(C(=O)NCC2(C(N)=O)CCOCC2)cn1`, the cytotoxicity at 10 µM came to 2.99%.

Regarding `CSc1ncccc1C(=O)NCC(c1ccco1)N(C)C` (stereo unspecified), the cytotoxicity at 10 µM worked out at 2.57%.

Take `CCC(NC(=O)CCCNC(=O)OC)c1cc(F)ccc1F` (stereo unspecified): the cytotoxicity at 10 µM is -2.34%.

For the compound `CS(=O)(=O)CC1(CNc2c(C#N)cnc3ccc(Cl)cc23)CC1`, the cytotoxicity at 10 µM worked out at 8.62%.

For the compound `CC(=O)N1CCSCC1c1ccc(C)o1` (stereo unspecified), the cytotoxicity at 10 µM was -0.872%.

In the case of `CCn1c(CN2CCOC(Cn3cncn3)C2)nc2cc(F)ccc21` (stereo unspecified), the cytotoxicity at 10 µM is -4.84%.

As to `N#Cc1c(F)cccc1NCCCOCC1CCOC1` (stereo unspecified), the cytotoxicity at 10 µM is -2.64%.

In the case of `Cc1ccc(-c2nc(CNc3ccc(C(N)=O)c(C)c3)cs2)o1`, the cytotoxicity at 10 µM came out at 23.9%.

For the compound `CCCC(NC(=O)c1cc(C)n(C2CC2)c1C)c1nnn[nH]1` (stereo unspecified), the cytotoxicity at 10 µM was -10.1%.

Regarding `O=C(Nc1ccnc(OC2CCOC2)c1)C1CCC1` (stereo unspecified), the cytotoxicity at 10 µM was 5.76%.

As for `Cc1cccc(CN2CCc3onc(CN(C)C)c3C2)n1`, the cytotoxicity at 10 µM is -4.62%.

Take `CN1CCC(Cc2nc(-c3cnccn3)n(Cc3ccccc3)n2)CC1`: the cytotoxicity at 10 µM is 1.21%.

As for `OCc1cn(CC2CCN(C3CCSC3)CC2)nn1` (stereo unspecified), the cytotoxicity at 10 µM turned out to be 0.55%.

Take `CN(CC(O)CO)C(=O)c1coc(COc2cccc(F)c2)n1` (stereo unspecified): the cytotoxicity at 10 µM was -149%.

On to `CCN1CC2(CCC1=O)CCN(C(=O)c1cn3cccnc3n1)CC2`, for which the cytotoxicity at 10 µM is -9.7%.

Regarding `CCNC(=O)[C@@H]1C[C@@H](NC(=O)c2ccc(C#N)cc2)CN1CCCSC`, the cytotoxicity at 10 µM was -123%.

With `CCn1nc(C)c(CCNC(=O)C2CCCN(C(=O)COC)C2)c1C` (stereo unspecified), the cytotoxicity at 10 µM is -0.367%.

`CC(=O)N[C@@H]1CN(Cc2cccs2)C[C@H]1c1ccc(C)o1`: the cytotoxicity at 10 µM was determined as 6.54%.

Consider `CCCC(C)C(=O)N1CCC(c2cc(N3CCOCC3)nc(C)n2)CC1` (stereo unspecified), for which the cytotoxicity at 10 µM was -3.35%.

`COCCN1CCN(c2ncnc3nc(C)cc(C)c23)CC1`: the cytotoxicity at 10 µM was 2.42%.

Consider `NCCn1cc(C(=O)N2CCNC(=O)C2c2cccc(F)c2)nn1` (stereo unspecified), for which the cytotoxicity at 10 µM worked out at 3.62%.

For the compound `Cc1ccc(-c2cc(C(=O)N(C)Cc3noc4c3CCCC4)[nH]n2)s1`, the cytotoxicity at 10 µM is -1.03%.

As to `CC(C)CN1CC2(CCN(C(=O)c3cn4cccnc4n3)CC2)CC1=O`, the cytotoxicity at 10 µM is -6.84%.

Consider `CCS(=O)(=O)N1CCC2(CCCN(Cc3cc(OC)ccc3F)C2)C1` (stereo unspecified), for which the cytotoxicity at 10 µM was 14.4%.

On to `Cn1cc(Cl)cc1C(=O)N1CCN(Cc2cccs2)CC1`, for which the cytotoxicity at 10 µM is -8.1%.

On to `CN(CC1COc2ccccc2O1)C(=O)NCCCn1cccn1` (stereo unspecified), for which the cytotoxicity at 10 µM was -7.27%.

Turning to `O=C(Cc1ccc2c(c1)CCO2)N1CCN(c2ccccn2)CC1`, the cytotoxicity at 10 µM is -13.6%.

For `CCc1ccsc1C(=O)N1CCN(CC(C)(C)O)CC1`, the cytotoxicity at 10 µM was -13.1%.

In the case of `Cn1ccnc1CN1CCCN(C(=O)COC2CCCCC2)CC1`, the cytotoxicity at 10 µM is -23.9%.

Turning to `CC(C)c1nn(C)c(N(C)C)c1CNCC(O)c1cccc(F)c1` (stereo unspecified), the cytotoxicity at 10 µM was -1.82%.

As to `Cc1noc(C2CCN(C(=O)CCc3nccs3)CC2)n1`, the cytotoxicity at 10 µM was -5.43%.

As to `COc1cc(CNCCc2cnn(C)c2)cc2c1OCCO2`, the cytotoxicity at 10 µM was -4.82%.

Turning to `Cc1cnn(CC(C)NCc2csc(-c3ccsc3)n2)c1` (stereo unspecified), the cytotoxicity at 10 µM is -6.79%.

On to `CN1N=C(C(=O)NCc2ccc3c(c2)CCCN3C)CCC1=O`, for which the cytotoxicity at 10 µM is -0.602%.

`O=C(NCc1cncc2c1CCN(Cc1ccc(F)cc1)C2)C1CC1`: the cytotoxicity at 10 µM was -3.26%.

As for `CN1CCN(CC2CC2)C(=O)C12CCN(C(=O)CC(F)(F)F)CC2`, the cytotoxicity at 10 µM worked out at 8.75%.

Consider `Cn1cc(C(=O)N[C@@H]2CN(CC3CCOCC3)[C@@H]3CCCO[C@@H]32)cn1`, for which the cytotoxicity at 10 µM stood at 6.64%.

`Cc1ccc(C(=O)N2CCC3(CCN(c4ccsc4)C3=O)C2)cn1` (stereo unspecified): the cytotoxicity at 10 µM was -127%.

Take `O=C(c1ccccn1)N1CCc2ncc(Cn3cccn3)n2CC1`: the cytotoxicity at 10 µM was determined as 5.44%.

Take `c1cnc(N2CCOC3(CCCN(c4cnccn4)C3)C2)nc1` (stereo unspecified): the cytotoxicity at 10 µM came out at 10.1%.

Take `Cc1cccc(CN2C(=O)C[C@H]3[C@@H]2CCN3CC2CC2)n1`: the cytotoxicity at 10 µM was found to be 6.59%.

For `Cc1ccc(CN2CCC3(CC2)CN(C(=O)c2cnccn2)CCO3)o1`, the cytotoxicity at 10 µM is -4%.

As for `CO[C@H]1CCN(c2nnc(C)s2)C[C@@H]1Cc1ccccc1`, the cytotoxicity at 10 µM was 11.8%.

On to `CN1[C@H](CN2CCCC2)C[C@@H]2CN(Cc3ccoc3)CC[C@@H]21`, for which the cytotoxicity at 10 µM was -160%.

As for `CN(C)CCOCc1nnc2n1CCN(Cc1ccco1)C2`, the cytotoxicity at 10 µM came to 7.55%.

In the case of `O=C(NCc1cccnc1)N1CCc2ncnc(C3CC3)c2CC1`, the cytotoxicity at 10 µM was -144%.

As for `O[C@H]1CCN(CC2CC2)[C@H]1Cc1ccncc1`, the cytotoxicity at 10 µM turned out to be 0.165%.

Regarding `CN(C)[C@@H]1COC[C@@H]2CN(Cc3ccc4c(c3)OCO4)C[C@@H]21`, the cytotoxicity at 10 µM was determined as 2.02%.
